This note sets out measurements from ChEMBL document CHEMBL2434855, “Aggrecanase-2 inhibitors based on the acylthiosemicarbazide zinc-binding group” (Eur J Med Chem, 2013).

The target of assay [1] is T1, Disintegrin and metalloproteinase domain-containing protein 17 (Homo sapiens, UniProt P78536). Briefly: Inhibition of human TACE after 5 mins.
In assay [2] the target is 72 kDa type IV collagenase (Homo sapiens, UniProt P08253). Put plainly: Inhibition of human MMP-2 using NFF-2 as substrate after 90 mins.
For assay [3], the target named is T2, Stromelysin-1 (Homo sapiens, UniProt P08254). Put plainly: Inhibition of human MMP-3 using NFF-2 as substrate after 30 mins.
Target sequence in this assay (P08254 whole entry): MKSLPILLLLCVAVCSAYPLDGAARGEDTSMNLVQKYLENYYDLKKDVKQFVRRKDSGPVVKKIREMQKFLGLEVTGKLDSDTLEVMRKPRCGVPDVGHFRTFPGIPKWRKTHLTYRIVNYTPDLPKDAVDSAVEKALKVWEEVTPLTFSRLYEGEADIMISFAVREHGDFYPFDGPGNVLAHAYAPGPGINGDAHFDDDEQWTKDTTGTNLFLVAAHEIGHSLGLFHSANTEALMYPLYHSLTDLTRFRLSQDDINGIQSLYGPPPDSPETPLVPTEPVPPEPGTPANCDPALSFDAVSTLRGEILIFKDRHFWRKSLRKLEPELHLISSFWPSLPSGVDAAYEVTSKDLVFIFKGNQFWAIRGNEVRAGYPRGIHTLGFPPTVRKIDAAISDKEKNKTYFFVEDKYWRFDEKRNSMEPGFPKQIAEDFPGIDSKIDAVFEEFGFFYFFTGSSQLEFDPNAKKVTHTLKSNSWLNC
For a further assay, the target named is T3, Interstitial collagenase (Homo sapiens, UniProt P03956).
T3 sequence (P03956 whole entry): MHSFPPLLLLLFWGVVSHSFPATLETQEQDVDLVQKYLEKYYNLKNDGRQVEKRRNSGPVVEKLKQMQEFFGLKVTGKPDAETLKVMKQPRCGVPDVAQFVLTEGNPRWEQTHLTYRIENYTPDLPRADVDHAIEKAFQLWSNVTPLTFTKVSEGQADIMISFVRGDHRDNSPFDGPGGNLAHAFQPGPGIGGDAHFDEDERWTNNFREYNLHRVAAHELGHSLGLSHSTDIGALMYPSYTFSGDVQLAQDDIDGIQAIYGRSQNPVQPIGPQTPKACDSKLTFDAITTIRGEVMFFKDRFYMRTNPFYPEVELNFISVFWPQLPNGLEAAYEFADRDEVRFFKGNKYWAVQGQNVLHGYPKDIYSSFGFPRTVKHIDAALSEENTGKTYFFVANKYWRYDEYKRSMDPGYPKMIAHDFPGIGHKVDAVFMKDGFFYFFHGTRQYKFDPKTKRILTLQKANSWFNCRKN
Briefly: Inhibition of human MMP-1 using DNP-Pro-Cha-Gly-Cys(Me)-His-Ala-Lys(n-Me-Abz)-NH2 as substrate after 40 mins.

The target in assay [4] is T1, Disintegrin and metalloproteinase domain-containing protein 17. Put plainly: Inhibition of human TACE at 10 uM after 5 mins.
Another assay addresses Collagenase 3 (Homo sapiens, UniProt P45452). Briefly: Inhibition of human MMP-13 after 10 mins.
Assay [5] deals with Macrophage metalloelastase (Homo sapiens, UniProt P39900). Put plainly: Inhibition of human MMP-12 after 60 mins.
For assay [6], the target named is T2, Stromelysin-1. Briefly: Inhibition of human MMP-3 using NFF-2 as substrate at 10 uM after 30 mins.
Target sequence in this assay (P08254 100-477 limits assumed): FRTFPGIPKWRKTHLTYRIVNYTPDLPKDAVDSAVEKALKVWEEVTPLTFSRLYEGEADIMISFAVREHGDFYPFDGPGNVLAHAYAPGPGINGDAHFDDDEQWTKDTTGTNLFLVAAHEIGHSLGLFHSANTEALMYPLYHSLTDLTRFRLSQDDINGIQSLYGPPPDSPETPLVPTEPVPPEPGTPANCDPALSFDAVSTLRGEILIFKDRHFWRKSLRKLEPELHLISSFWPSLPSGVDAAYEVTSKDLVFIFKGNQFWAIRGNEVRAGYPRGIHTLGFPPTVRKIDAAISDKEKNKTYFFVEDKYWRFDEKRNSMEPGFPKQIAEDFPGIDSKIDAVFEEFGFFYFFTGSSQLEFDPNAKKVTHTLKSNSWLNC
Assay [7] has as its target T4, Interstitial collagenase (Homo sapiens) (UniProt P03956).
T4 sequence (whole entry): T3 sequence (P03956 whole entry)
Briefly: Inhibition of human MMP-1 using DNP-Pro-Cha-Gly-Cys(Me)-His-Ala-Lys(n-Me-Abz)-NH2 as substrate at 10 uM after 40 mins.

The target in assay [8] is T5, A disintegrin and metalloproteinase with thrombospondin motifs 4 (Homo sapiens, UniProt O75173).
T5 sequence (O75173 whole entry): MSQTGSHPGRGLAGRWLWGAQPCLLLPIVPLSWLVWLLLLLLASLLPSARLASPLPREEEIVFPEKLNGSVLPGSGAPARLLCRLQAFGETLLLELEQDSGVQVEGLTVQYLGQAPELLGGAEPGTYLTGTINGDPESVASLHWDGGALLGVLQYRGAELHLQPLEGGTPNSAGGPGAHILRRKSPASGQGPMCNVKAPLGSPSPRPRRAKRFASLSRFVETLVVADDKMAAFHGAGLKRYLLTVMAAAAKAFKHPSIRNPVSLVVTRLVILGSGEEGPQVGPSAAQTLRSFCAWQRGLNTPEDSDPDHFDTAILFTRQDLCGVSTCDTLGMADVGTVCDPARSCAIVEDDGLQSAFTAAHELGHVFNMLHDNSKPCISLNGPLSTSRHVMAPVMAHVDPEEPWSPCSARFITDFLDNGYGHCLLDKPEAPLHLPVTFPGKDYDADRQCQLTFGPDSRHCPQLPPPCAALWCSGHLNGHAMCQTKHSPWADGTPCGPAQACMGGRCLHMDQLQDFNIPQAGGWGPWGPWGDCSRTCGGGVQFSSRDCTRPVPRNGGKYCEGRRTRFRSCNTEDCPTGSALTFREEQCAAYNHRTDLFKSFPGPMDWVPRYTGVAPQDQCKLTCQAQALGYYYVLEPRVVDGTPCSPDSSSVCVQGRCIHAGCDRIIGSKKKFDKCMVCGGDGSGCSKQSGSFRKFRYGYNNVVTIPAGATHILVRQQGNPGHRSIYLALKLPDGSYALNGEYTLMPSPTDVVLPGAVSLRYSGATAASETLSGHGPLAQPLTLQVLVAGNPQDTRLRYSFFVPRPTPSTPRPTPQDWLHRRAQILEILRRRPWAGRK
Briefly: Inhibition of human recombinant ADAMTS-4 using QTVTWPDMELPLPRNITEGEARGSVIL-TVKPIFEVSPSPL(biotinyl)K as substrate incubated for 10 mins prior to substrate addition measured after 3 hrs by spectrophotometry. A digest of the protocol:
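It was then added to streptavidin wells coated with the biotinylated 41-mer aggrecan peptide and reacted for 3 h at 37 °C. Cleavage product was detected by BC-3 anti-ARGxx ELISA with HRP and TMB, read at 450 nm.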

Assay [9] deals with T6, A disintegrin and metalloproteinase with thrombospondin motifs 5 (Homo sapiens, UniProt Q9UNA0).
T6 sequence (Q9UNA0 whole entry): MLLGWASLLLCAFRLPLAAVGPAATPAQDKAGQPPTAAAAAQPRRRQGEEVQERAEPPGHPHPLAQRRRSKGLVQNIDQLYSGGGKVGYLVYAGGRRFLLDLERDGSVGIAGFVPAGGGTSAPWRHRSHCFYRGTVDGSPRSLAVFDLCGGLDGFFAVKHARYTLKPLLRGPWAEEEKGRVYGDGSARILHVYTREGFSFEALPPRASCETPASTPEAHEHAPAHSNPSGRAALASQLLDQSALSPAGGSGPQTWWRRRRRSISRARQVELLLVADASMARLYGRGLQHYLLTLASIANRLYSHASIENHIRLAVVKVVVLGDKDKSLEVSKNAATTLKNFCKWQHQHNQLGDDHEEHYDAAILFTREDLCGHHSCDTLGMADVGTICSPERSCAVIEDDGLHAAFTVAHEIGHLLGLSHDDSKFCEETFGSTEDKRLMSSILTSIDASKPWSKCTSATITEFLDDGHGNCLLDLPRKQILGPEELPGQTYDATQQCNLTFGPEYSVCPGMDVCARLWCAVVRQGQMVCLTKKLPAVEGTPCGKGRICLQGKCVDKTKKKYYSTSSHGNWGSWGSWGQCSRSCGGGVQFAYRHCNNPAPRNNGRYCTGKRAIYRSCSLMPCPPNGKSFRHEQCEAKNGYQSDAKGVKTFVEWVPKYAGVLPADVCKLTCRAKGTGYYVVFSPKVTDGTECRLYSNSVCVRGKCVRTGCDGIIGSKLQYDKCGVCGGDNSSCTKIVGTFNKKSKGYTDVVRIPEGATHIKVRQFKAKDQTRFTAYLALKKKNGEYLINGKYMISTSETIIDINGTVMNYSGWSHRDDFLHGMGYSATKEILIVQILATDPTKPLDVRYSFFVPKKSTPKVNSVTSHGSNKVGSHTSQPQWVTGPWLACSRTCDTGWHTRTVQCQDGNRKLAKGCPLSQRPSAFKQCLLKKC
Put plainly: Inhibition of human recombinant ADAMTS-5 using QTVTWPDMELPLPRNITEGEARGSVIL-TVKPIFEVSPSPL(biotinyl)K as substrate incubated 10 mins prior to substrate addition measured after 3 hrs by spectrophotometry.

T1 sequence (P78536 whole entry, the tested form may be a part): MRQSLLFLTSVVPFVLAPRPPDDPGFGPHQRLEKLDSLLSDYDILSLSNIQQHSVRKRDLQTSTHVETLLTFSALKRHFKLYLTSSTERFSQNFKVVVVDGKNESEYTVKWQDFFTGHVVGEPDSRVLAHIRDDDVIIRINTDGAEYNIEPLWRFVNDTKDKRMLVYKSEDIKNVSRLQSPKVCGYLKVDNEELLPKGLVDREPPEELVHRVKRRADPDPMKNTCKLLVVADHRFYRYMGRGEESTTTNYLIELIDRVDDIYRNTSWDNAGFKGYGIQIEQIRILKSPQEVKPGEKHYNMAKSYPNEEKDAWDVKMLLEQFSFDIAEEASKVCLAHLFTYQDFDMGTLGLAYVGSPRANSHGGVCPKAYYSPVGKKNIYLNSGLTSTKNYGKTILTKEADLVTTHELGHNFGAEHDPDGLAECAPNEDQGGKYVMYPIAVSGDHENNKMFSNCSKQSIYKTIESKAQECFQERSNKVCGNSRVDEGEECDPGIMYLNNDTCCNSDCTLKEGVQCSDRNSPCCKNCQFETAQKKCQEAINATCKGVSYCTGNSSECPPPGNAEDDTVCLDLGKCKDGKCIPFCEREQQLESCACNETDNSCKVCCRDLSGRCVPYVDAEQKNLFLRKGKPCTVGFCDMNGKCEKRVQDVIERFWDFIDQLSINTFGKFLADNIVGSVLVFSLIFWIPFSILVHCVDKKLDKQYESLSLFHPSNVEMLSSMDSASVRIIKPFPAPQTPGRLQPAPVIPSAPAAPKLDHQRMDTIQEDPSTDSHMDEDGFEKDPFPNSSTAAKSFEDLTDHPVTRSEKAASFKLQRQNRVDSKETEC
Macrophage metalloelastase, sequence (P39900 whole entry): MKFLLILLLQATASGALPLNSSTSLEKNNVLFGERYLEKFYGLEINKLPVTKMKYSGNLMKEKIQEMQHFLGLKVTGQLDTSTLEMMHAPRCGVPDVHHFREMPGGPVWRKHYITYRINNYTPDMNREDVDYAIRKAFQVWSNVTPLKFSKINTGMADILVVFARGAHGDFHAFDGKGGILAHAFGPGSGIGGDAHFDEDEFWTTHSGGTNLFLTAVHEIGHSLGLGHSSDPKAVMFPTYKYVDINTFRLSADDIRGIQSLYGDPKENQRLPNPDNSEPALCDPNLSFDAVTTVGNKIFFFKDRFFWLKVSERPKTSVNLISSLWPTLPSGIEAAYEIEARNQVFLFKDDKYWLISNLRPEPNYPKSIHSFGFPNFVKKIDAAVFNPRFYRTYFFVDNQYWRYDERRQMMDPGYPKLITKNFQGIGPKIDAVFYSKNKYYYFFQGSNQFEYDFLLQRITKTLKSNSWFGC
72 kDa type IV collagenase, sequence (P08253 whole entry): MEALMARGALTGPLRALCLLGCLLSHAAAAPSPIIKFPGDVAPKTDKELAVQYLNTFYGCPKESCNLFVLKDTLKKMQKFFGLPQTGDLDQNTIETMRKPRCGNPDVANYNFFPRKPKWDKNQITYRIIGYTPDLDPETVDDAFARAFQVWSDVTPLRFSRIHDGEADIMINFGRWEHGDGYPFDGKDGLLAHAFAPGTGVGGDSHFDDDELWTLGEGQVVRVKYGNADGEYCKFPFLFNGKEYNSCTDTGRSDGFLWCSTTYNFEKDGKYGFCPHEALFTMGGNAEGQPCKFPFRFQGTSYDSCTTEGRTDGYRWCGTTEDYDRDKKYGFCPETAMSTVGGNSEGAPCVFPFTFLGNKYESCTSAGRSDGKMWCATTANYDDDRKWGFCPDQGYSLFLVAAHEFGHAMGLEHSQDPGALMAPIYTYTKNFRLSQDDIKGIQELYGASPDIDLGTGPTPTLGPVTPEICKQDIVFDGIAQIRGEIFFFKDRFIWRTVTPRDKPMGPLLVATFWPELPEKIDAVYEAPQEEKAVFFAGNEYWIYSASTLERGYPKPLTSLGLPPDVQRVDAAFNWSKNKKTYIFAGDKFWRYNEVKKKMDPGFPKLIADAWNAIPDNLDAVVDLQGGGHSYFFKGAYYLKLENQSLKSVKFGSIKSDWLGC

As usually defined, the IC50 is the concentration that gives 50% inhibition. For orientation: inhibition means the change of the read-out against control, counted positive when it falls. High values mean strong suppression, low ones little suppression. For the compound `O=C(COc1ccc(Cl)cc1)NNC(=S)NCCCCC1CCCCC1`, the half-maximal inhibitory concentration (IC50) was more than 10 µM in assay [1]; more than 10 µM in assay [2]; more than 10 µM at Stromelysin-1 [3]; more than 10 µM against Interstitial collagenase; more than 100 µM against Collagenase 3; more than 100 µM in [5]. The IC50 in assay [8] came to 0.63 µM; in [9], 0.17 µM. For the same compound, the inhibition (in [4]; on Stromelysin-1 [6]; in assay [7]) was less than 10% in each case.
